pIC50: −log10 of the molar value. Values after ≈ are worked out from the molar mass of the structure shown.
Tests used:
[1] = target: T1, Penicillin-binding protein 1A (Streptococcus pneumoniae serotype 4 (strain ATCC BAA-334 / TIGR4), UniProt Q04707); assay: Binding affinity to against penicillin-susceptible Streptococcus pneumoniae 1076 PBP1A by competitive binding assay
T1 sequence (Q04707 whole entry): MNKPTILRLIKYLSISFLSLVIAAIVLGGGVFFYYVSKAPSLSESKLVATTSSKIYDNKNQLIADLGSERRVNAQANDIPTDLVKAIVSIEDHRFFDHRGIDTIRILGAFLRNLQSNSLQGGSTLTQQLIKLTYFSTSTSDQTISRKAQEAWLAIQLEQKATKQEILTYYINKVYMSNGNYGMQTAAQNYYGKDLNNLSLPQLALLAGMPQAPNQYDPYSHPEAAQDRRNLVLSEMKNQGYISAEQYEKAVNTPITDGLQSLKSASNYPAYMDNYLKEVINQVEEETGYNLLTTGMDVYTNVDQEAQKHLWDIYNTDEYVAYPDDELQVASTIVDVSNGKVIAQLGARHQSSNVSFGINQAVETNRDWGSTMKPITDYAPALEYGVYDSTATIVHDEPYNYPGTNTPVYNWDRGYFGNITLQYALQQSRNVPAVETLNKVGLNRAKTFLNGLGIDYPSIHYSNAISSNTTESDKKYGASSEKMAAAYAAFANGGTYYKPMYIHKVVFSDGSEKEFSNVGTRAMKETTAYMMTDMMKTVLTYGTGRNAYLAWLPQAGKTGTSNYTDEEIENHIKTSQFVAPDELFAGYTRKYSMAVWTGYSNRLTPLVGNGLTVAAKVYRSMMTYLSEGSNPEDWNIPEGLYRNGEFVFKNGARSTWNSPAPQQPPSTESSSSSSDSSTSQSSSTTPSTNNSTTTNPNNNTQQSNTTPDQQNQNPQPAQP
Method in brief: (§1)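 Whole pneumococcal cells grown to OD600 0.3 in Todd-Hewitt broth with 0.5% yeast extract, resuspended in 50 mM NaPO4 pH 7.0. Cells (10^8–5 × 10^8 CFU/ml) incubated with β-lactam 10 min at 37°C, then Bocillin FL 10 μg/ml, 15 min at 37°C. SDS-PAGE, 520 nm fluorescence; IC50 = 50% inhibition of Bocillin FL binding; 2 experiments.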

[2] = target: T1, Penicillin-binding protein 1A; assay: Binding affinity to penicillin-resistant Streptococcus pneumoniae 3413 PBP1A by competitive binding assay
Method in brief: (§2)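 Whole pneumococcal cells were grown to OD600 0.3 in Todd-Hewitt broth plus 0.5% yeast extract, then resuspended in 50 mM NaPO4, pH 7.0. Cells at 10^8 to 5 × 10^8 CFU/ml were exposed to β-lactam for 10 min at 37°C, alongside a reference without drug. They were then labeled with 10 μg/ml Bocillin FL for 15 min at 37°C. Proteins were resolved by SDS-PAGE and fluorescence read at 520 nm. IC50 was taken as 50% inhibition of Bocillin FL binding, from 2 experiments.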

[3] = Binding affinity to against penicillin-susceptible Streptococcus pneumoniae 1076 PBP1B by competitive binding assay; method in brief: as §1
[4] = Binding affinity to penicillin-resistant Streptococcus pneumoniae 24 PBP1B by competitive binding assay; method in brief: as §1
[5] = target: T2, Penicillin-binding protein 2x (Streptococcus pneumoniae serotype 4 (strain ATCC BAA-334 / TIGR4), UniProt P14677); assay: Binding affinity to against penicillin-susceptible Streptococcus pneumoniae 1076 PBP2X by competitive binding assay; method in brief: as §1
T2 sequence (P14677 whole entry): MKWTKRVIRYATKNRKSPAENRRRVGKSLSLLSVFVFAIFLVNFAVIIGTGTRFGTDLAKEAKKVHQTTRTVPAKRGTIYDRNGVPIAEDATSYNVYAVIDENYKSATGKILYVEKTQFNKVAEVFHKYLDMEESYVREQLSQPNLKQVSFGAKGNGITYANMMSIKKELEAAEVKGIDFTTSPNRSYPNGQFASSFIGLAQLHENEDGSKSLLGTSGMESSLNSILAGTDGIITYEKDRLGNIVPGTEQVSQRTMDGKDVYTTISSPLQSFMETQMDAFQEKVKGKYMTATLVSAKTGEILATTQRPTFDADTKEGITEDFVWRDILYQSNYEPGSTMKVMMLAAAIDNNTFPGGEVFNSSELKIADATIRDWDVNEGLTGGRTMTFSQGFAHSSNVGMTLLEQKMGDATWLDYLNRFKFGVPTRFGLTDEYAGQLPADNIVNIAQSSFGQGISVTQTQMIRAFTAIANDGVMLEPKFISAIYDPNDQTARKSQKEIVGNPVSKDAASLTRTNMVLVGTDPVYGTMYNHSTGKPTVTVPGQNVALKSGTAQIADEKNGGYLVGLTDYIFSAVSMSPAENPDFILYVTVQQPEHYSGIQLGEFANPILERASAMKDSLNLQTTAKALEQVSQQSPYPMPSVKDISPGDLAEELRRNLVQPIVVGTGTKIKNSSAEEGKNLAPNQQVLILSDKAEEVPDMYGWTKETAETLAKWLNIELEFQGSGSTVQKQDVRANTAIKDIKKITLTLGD

[6] = Binding affinity to against penicillin-susceptible Streptococcus pneumoniae 1076 PBP2A by competitive binding assay; method in brief: as §1
[7] = Binding affinity to penicillin-resistant Streptococcus pneumoniae 24 PBP2A by competitive binding assay; method in brief: as §1
[8] = Binding affinity to penicillin-resistant Streptococcus pneumoniae 3413 PBP2A by competitive binding assay; method in brief: as §2
[9] = target: T3, Penicillin-binding protein 2B (Streptococcus pneumoniae serotype 4 (strain ATCC BAA-334 / TIGR4), UniProt P0A3M5); assay: Binding affinity to penicillin-resistant Streptococcus pneumoniae 3413 PBP2B by competitive binding assay; method in brief: as §2
T3 sequence (P0A3M5 whole entry): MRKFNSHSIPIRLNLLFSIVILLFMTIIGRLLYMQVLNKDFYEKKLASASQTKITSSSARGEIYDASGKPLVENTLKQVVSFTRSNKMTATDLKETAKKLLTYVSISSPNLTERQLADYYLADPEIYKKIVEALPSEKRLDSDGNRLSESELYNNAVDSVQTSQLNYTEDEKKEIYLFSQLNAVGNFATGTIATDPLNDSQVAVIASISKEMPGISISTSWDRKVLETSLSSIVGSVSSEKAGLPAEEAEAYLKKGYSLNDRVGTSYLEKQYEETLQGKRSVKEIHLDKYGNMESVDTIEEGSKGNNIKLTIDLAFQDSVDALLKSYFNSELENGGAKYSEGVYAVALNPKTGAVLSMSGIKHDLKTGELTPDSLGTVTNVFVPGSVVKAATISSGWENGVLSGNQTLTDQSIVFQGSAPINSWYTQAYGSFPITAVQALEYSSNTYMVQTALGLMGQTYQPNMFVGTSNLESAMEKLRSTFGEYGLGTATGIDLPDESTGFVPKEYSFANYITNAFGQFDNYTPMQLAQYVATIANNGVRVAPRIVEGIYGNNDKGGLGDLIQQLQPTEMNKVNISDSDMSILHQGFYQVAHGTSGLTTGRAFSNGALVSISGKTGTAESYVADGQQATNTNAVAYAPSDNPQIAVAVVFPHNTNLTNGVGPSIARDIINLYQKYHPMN

[10] = Binding affinity to against penicillin-susceptible Streptococcus pneumoniae 1076 PBP3 by competitive binding assay; method in brief: as §1

| SMILES | pIC50 [1] | pIC50 [2] | IC50 [3] [µg/mL] | IC50 [4] [µg/mL] | pIC50 [5] | IC50 [6] [µg/mL] | IC50 [7] [µg/mL] | IC50 [8] [µg/mL] | pIC50 [9] | IC50 [10] [µg/mL] |
| --- | --- | --- | --- | --- | --- | --- | --- | --- | --- | --- |
| CO/N=C(\C(=O)N[C@@H]1C(=O)N2C(C(=O)O)=C(COC(C)=O)CS[C@H]12)c1csc(N)n1 [CEFOTAXIME] | 6.66 | 6.26 | 0.25 (≈ 0.549 µM) | 8 (≈ 17.6 µM) | 6.26 | 0.25 (≈ 0.549 µM) | 0.5 (≈ 1.1 µM) | 0.25 (≈ 0.549 µM) | 4.45 | 0.1 (≈ 0.22 µM) |
| CO/N=C(\C(=O)N[C@@H]1C(=O)N2C(C(=O)O)=C(CSc3nc(=O)c(O)nn3C)CS[C@H]12)c1csc(N)n1 [CEFTRIAXONE] | 6.74 | 6.35 | 0.1 (≈ 0.18 µM) | 1 (≈ 1.8 µM) | 6.74 | 0.25 (≈ 0.451 µM) | 1 (≈ 1.8 µM) | 1 (≈ 1.8 µM) | 4.54 | 0.1 (≈ 0.18 µM) |

From ChEMBL document CHEMBL1255453, “Affinity of ceftaroline and other beta-lactams for penicillin-binding proteins from Staphylococcus aureus and Streptococcus pneumoniae” (Antimicrob Agents Chemother, 2010)
